The target of this test is CHO-CHOP luciferase reporter, UPR apoptotic arm activation. Description: activators of PERK-eIF2a-CHOP apoptotic UPR arm, SAR follow-up, cell-based, CHO-CHOP line, luminescence, set 2 (AID 588594). The gist of the method:
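Assay system: CHO-CHOP cells with stable CHOP-driven luciferase reporter (PERK-eIF2a-CHOP arm); quantity: 500 cells/well; compound dosing: dose-response series, DMSO ≤1%; times: seeding 16-18 h before compounds, 6 h exposure at 37 °C; technique: Steady-Glo luminescence; controls: high tunicamycin 10 µg/mL, low DMSO alone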

The source made the active and inactive calls.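 The calls were made as follows: active = mean EC50 of 20 µM or lower; inactive = the rest.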

What is called EC50 is the concentration at which the effect is half-maximal. Take `CC(C)(C)C1CCN(S(=O)(=O)c2ccc(NC(=O)c3ccc([N+](=O)[O-])o3)cc2)CC1`: the EC50 is 0.676 µM. In the case of `O=C(Nc1nc2cc(F)cc(F)c2s1)c1ccccn1`, the EC50 was 6.87 µM. Take `O=C(Nc1ccc(S(=O)(=O)N2CCC3(CCCCC3)CC2)cc1)c1ccc([N+](=O)[O-])o1`: the EC50 is 0.732 µM. In the case of `CC1(C)CCN(S(=O)(=O)c2ccc(NC(=O)c3cccc([N+](=O)[O-])c3)cc2)CC1`, the EC50 was > 80 µM (inactive).

For the compound `O=C(Nc1nc2c(F)c(F)ccc2s1)c1ccccn1`, the EC50 is 9.88 µM.

For `O=C(Nc1nc2c(F)ccc(F)c2s1)c1ccccn1`, the EC50 was 6.65 µM. With `CC1(C)CCN(S(=O)(=O)c2ccc(NC(=O)c3ccc(C(F)(F)F)o3)cc2)CC1`, the EC50 was > 80 µM (inactive).

Regarding `O=C(Nc1ccc(S(=O)(=O)C2CCOCC2)cc1)c1ccc([N+](=O)[O-])o1`, the EC50 was 1.19 µM. For the compound `O=C(Nc1nc2ccc(C(F)(F)F)cc2s1)c1ccccn1`, the EC50 was 4.68 µM.

Take `O=C(Nc1nc2ccc(F)c(F)c2s1)c1ccccn1`: the EC50 is 5.59 µM. Consider `O=C(Nc1ccc(S(=O)(=O)N2CCC(F)CC2)cc1)c1ccc([N+](=O)[O-])o1`, for which the half-maximal effective concentration (EC50) was 0.774 µM. `O=C(Nc1nc2cc(F)ccc2s1)c1ccccn1`: the concentration for a half-maximal effect (EC50) was 7.13 µM. As for `O=C(Nc1ccc(S(=O)(=O)N2CCC(Cl)CC2)cc1)c1ccc([N+](=O)[O-])o1`, the EC50 was 0.739 µM. The same measure for `Cn1c([N+](=O)[O-])cnc1C(=O)Nc1ccc(S(=O)(=O)N2CCC(C)(C)CC2)cc1`: > 77.5 µM (inactive). Consider `O=C(Nc1nc2cccc(F)c2s1)c1ccccn1`, for which the half-maximal effective concentration (EC50) is 7 µM. The same measure for `O=C(Nc1nc2cc(F)c(F)cc2s1)c1ccccn1`: 8.28 µM; for `CC1CN(S(=O)(=O)c2ccc(NC(=O)c3ccc([N+](=O)[O-])o3)cc2)CC(C)O1` (stereo not drawn): 1.36 µM. As for `O=C(Nc1nc2ccc(Cl)cc2s1)c1ccccn1`, the EC50 was 5.99 µM.

The values above are taken from PubChem BioAssay AID588594 (Sanford-Burnham Center for Chemical Genomics, 2011).
